Test results: article PMC4894821 (ACS chemical biology, 2015)
Each block holds one compound with its values, some of them ahead of it.

Columns and labels:
OGG1 [1] = target: T1, OGG1 (Homo sapiens, UniProt O15527); assay: Gel-based OGG1 cleavage assay; assay type: biochemical; settings: eight concentrations up to 25 μM
OGG1 [2] = target: T1, OGG1; assay: Sodium cyanoborohydride trapping assay; assay type: biochemical; settings: 10 μM inhibitor, 1 mM NaBH3CN
Human NEIL1 = Human NEIL1 (Homo sapiens, UniProt Q96FI4); assay: Fluorescence-based NEIL1 activity assay; assay type: biochemical; settings: read-out: NEIL1 % activity with 50 μM inhibitor
Human NTH1 = target: T2, Human NTH1 (Homo sapiens, UniProt P78549); assay: Fluorescence-based NTH1 activity assay; assay type: biochemical; settings: read-out: NTH1 % activity with 50 μM inhibitor
T2 sequence (P78549 23-304): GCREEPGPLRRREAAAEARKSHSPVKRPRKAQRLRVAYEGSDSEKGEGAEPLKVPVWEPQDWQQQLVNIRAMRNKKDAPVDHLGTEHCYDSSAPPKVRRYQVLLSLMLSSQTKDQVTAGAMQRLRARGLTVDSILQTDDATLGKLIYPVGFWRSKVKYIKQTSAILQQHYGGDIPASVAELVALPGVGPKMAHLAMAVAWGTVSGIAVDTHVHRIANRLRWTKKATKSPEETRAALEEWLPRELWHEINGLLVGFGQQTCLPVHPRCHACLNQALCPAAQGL

OGG1 [3] = target: T1, OGG1; assay: OGG1 AP lyase activity on AP site-containing substrate; assay type: biochemical; settings: 10 μM compound, compared with no inhibitor control
Summary of the method: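 AP-site substrate made by treating U-containing duplex with Udg, 37 °C, 2 h. OGG1 (62.5 nM stock) mixed with 10 μM compound or buffer, then substrate (50 nM stock) added. Incubated 30 min at 37 °C, quenched with formamide, resolved on 15% polyacrylamide/8 M urea gel. Percent cleavage vs no-inhibitor control; three independent experiments.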

OGG1 [4] = target: T1, OGG1; assay: Gel shift assay; assay type: binding; settings: 50 μM inhibitor or ATA, 4 °C
Summary of the method: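 EMSA on ice with precooled reagents. OGG1 (125 nM stock) pre-incubated 5–10 min with 50 μM inhibitor, ATA or buffer. Added 8-oxo-Gua, AP-site or U-containing fluorescent duplex (50 nM stock), held 5 min. Quenched with cold 30% glycerol; run on 8% native gel with 30% glycerol, 4 °C, 1 h, 75 V. Percent bound vs no-inhibitor control; three independent experiments.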

AP-containing substrate = assay: Protection of AP-containing substrate against NaOH-mediated strand cleavage

T1 sequence (O15527 whole entry): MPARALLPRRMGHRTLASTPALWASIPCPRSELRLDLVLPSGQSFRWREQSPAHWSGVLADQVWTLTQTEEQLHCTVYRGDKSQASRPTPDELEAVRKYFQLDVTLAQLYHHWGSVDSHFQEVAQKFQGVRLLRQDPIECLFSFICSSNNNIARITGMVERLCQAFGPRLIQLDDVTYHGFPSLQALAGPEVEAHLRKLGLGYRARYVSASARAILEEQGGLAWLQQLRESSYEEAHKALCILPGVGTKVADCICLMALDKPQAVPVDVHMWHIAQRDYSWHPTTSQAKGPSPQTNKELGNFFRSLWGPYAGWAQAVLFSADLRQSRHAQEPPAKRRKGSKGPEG
Sequence of Human NEIL1 (Q96FI4 whole entry): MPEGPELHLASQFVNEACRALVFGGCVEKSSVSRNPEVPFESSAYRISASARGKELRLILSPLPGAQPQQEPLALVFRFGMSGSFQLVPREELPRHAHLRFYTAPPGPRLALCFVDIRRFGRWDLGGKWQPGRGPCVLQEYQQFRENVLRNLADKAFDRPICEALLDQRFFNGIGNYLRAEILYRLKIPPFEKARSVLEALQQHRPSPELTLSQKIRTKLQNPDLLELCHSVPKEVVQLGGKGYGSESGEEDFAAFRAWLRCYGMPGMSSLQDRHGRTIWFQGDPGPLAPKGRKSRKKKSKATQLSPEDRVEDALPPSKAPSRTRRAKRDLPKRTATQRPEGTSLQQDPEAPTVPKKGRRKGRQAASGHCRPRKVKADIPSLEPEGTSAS

inhibition of OGG1 (gel-based strand cleavage) (OGG1 [1]): no inhibition
trapping of OGG1 on 8-oxo-Gua- and AP site-containing substrates (Schiff base formation) (OGG1 [2]): no effect
activity at 50 µM (Human NEIL1): 80.6%
activity at 50 µM (Human NTH1): 98%
OGG1-induced cleavage of an AP site (lyase activity) (OGG1 [3]): no effect
SMILES: NNC(=O)c1ccncc1 [Isoniazid (INH), isoniazid]

SMILES: O=C(O)C1=CC(=C(c2ccc(O)c(C(=O)O)c2)c2ccc(O)c(C(=O)O)c2)C=CC1=O [aurintricarboxylic acid (ATA), aurintricarboxylic acid]
OGG1 binding to 8-oxo-Gua substrate (OGG1 [4]): abrogated

SMILES: NNc1nncc2ccccc12 [hydralazine]
protection against NaOH-mediated (alkaline-induced) strand cleavage (AP-containing substrate): 63%

OGG1-induced cleavage of an AP site (lyase activity) (OGG1 [3]): no effect
SMILES: Cc1cc(C(=O)NNCc2ccccc2)no1 [isocarboxazid (ICD), isocarboxazid]
